High-throughput results from PubChem BioAssay.
Wnt act: activates Wnt/beta-catenin signaling in a reporter cell assay; activator, plate reader; activation, % at 9.35 µM; hit rate 1.2% among 300,000; AID 743398; in the data active = activation above about 30%, passing the limit was not always enough; inconclusive = no clear call, values can overlap the other calls;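 also: 0% = neutral control wells and 100% = positive control wells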
Vif inh: inhibitors of HIV Vif. HEK293T cells, Vif self-association by quenched fluorescence, imaging, 24 h. inhibition, % at 7.49 µM. hit rate 0.35% among 340,000; in the data active = inhibition above about 50%, passing the limit was not always enough; inconclusive = no clear call, values can overlap the other calls; inactive = below about 31%
XiGFP reactiv: activators of X-chromosome reactivation in mouse fibroblasts; AID 743238; activation, % at 7.58 µM; XiGFP mouse fibroblasts, % GFP-positive cells imaging, 3 d; cells co-treated with 5-aza-dC sensitizer; scaled so ellipticine positive control = 100%; hit rate 0.055% among 360,000;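 active = mean normalized replicate activation at least 10% and every replicate at or above 10%; inconclusive = only one of the two criteria met; inactive = mean below 10% and not all replicates reach 10%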;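 also: 0% = median of on-plate neutral control wells and 100% = ellipticine 6 µM median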
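System: XiGFP fibroblasts, SV40-immortalized. Medium: DMEM plus 5-aza-dC sensitizer. Doses: single point. Timing: 3 d treatment, 15 min room-temperature fixation. Control set: ellipticine 6 µM.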
MITF act: increases MITF-driven TRPM1 promoter luciferase signal; SK-MEL-5 TRPM1-promoter luciferase, 24 h; % of positive control, neutral wells = 0; hit rate 0.75% among 300,000; AID 588334; activation, % at 12.5 µM;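 active = mean activation of at least 80% with every replicate also reaching 80%; inconclusive = mean reaches 80% but some replicate falls short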;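 also: 0% = neutral control wells and 100% = parthenolide positive control wells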
esBAF inh: SWI/SNF esBAF complex inhibition; mouse ES cells, Bmi1-luciferase knock-in reporter, 24 h; 100% = twice the neutral-well signal; reporter increase, % at 12.5 µM; hit rate 2% among 350,000; in the data active = activation above about 40%; inconclusive = no clear call, values can overlap the other calls;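 also: 0% = median of the plate's neutral control wells and 100% = double that signal; a rise in the Bmi1 reporter signal indicates esBAF inhibition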
* marks the source's active call; other numbers are inactive results; ! = repeats disagree. This is a sample that favours compounds with a hit; in the whole collection about 2.6% have one here.

CC(C)C(=O)NCCc1nc(-c2ccccc2Cl)no1 was read as Wnt act 5.5, Vif inh 83.3*, XiGFP reactiv 0.0, MITF act 13.1 and esBAF inh 5.0.
CN(C)CC(=O)Nc1ccc2c(c1)[C@H]1C[C@@H](CC(=O)N3CCN(C)CC3)O[C@@H](CO)[C@H]1O2 was read as XiGFP reactiv -0.1 and esBAF inh 2.7.
For CCOC(=O)C(=CNc1ccc(O)c(C(=O)OC)c1)C(=O)OCC the results were Wnt act 2.9, Vif inh -5.5, XiGFP reactiv 0.0, MITF act -17.8 and esBAF inh -0.3.
Screening c1ccc(-c2ccc(OCCCn3cncn3)cc2)cc1 returned Wnt act 35.4*, Vif inh -2.4, MITF act 42.9 and esBAF inh 50.7*.
Cc1[nH]c2ccccc2c1/C=N/Nc1nc2ccccc2[nH]1 was read as Wnt act 97.7*, Vif inh -2.1 and XiGFP reactiv 17.2*.
`CCOc1ccc2nc(N3CCC(C(=O)N4CCN(C5CCCCC5)CC4)CC3)sc2c1` gave Wnt act -4.1, Vif inh -0.1, XiGFP reactiv 0.2, MITF act -2.2 and esBAF inh 64.7*.
Cc1nc2nc(C)c(CCC(=O)NC3CCCCC3)c(C)n2n1 was read as Wnt act -3.7, Vif inh 0.0, XiGFP reactiv -0.1 and MITF act -4.2.
`O=C(CCCCCNc1nc(=S)[nH]c2ccccc12)NCc1ccccc1Cl` gave Wnt act 7.4 and XiGFP reactiv 0.0.
`COc1ccccc1C(=O)OCC(=O)NC(=O)NC1CCCC1` gave Wnt act -0.6, Vif inh 24.3, XiGFP reactiv -0.1, MITF act -4.3 and esBAF inh -6.7.
Screening COc1cc(OC)c(C2CC(=O)N3CN(c4ccc(C)cc4)CSC3=C2C#N)cc1OC (centres undefined) returned Wnt act 37.6*, Vif inh 9.2, MITF act 55.5 and esBAF inh 35.7.
Screening C[C@@H]1CCCCO[C@@H](CN(C)C(=O)c2ccccc2)[C@@H](C)CN([C@H](C)CO)C(=O)c2cc(NC(=O)Nc3ccc4c(c3)OCO4)ccc2O1 returned XiGFP reactiv 0.3 and esBAF inh 3.9.
Cc1cc(Cl)ccc1OCC(=O)NCc1ccncc1 was read as Vif inh -3.8, MITF act 18.4 and esBAF inh 61.6*.
For CC(C)[C@@H]1C(=O)NCCC=CC[C@H](C)Oc2ccccc2C(=O)N1C (mixture of isomers) the results were XiGFP reactiv 0.1.
`c1ccc(Oc2cccc(OCCn3cncn3)c2)cc1` gave Wnt act 3.0, Vif inh -7.4 and MITF act -3.2.
Screening O=C(O)c1cccc(-c2csc(C(O)c3ccc(F)c(F)c3)n2)c1 (centres undefined) returned Wnt act 18.9, Vif inh -3.8, XiGFP reactiv -0.1 and esBAF inh 43.7*.
For Cc1ccc(OCC(=O)Nc2ccccc2C(N)=O)cc1 the results were Wnt act 56.7*, Vif inh 0.3, XiGFP reactiv 0.1, MITF act 61.3 and esBAF inh inconclusive.
COc1cc(C(=O)Nc2sc3c(c2C(=O)O)CCC(C)C3)cc(OC)c1OC (centres undefined) was read as Wnt act 0.4, Vif inh 122.3*, XiGFP reactiv 0.3, MITF act 3.1 and esBAF inh 7.0.
O=C(Nc1cc2c(cc1Cl)OCCCO2)c1ccccc1 was read as Wnt act 11.3, Vif inh -7.6, MITF act 60.4 and esBAF inh 57.0*.
`C[C@H](CO)N1C[C@H](C)[C@H](CN(C)Cc2ccncc2)OCCCC[C@H](C)Oc2ccc(NS(C)(=O)=O)cc2C1=O` gave XiGFP reactiv -0.1 and esBAF inh -5.0.
CCOC(=O)c1cnc(SCc2cccc(C)c2)nc1N was read as Wnt act 40.4*, Vif inh -1.8 and MITF act 61.0.
For CCOC(=O)Cc1csc(NC(=O)c2ccc(Br)cc2)n1 the results were Wnt act 1.5, Vif inh 8.3, XiGFP reactiv 0.0, MITF act 0.8 and esBAF inh 8.9.
O=C(Nc1ccc(CN2CCOCC2)cc1)c1ccc(Br)cc1 was read as Wnt act -0.1, Vif inh -10.3, XiGFP reactiv 0.1 and esBAF inh inconclusive.
CCOc1ccc2nc(NC(=O)C3CCN(C(=O)c4ccco4)CC3)sc2c1 was read as Wnt act 20.7, Vif inh 1.8, XiGFP reactiv 0.1, MITF act 76.9 and esBAF inh 65.3*.
`COc1ccc(-c2noc(C3CCCN(C(=O)c4cccc(F)c4)C3)n2)cc1` (centres undefined) gave Wnt act -1.9, Vif inh -15.4, XiGFP reactiv 0.0, MITF act -8.5 and esBAF inh 7.5.
O=C(/C(=C(\O)c1ccccc1)c1nc2ccccc2[nH]1)c1ccccc1 was read as Wnt act 0.7, Vif inh -11.6, XiGFP reactiv -0.1, MITF act 23.8 and esBAF inh -0.8.
Screening c1ccc(-c2cc3cc4c(cc3cn2)OCO4)cc1 returned Wnt act 63.3*, Vif inh -6.3, XiGFP reactiv 0.2, MITF act 27.4 and esBAF inh 30.2.
Screening CC(C)(C)OC(=O)C[C@@H]1C/C=C\C[C@@H](CC(=O)N[C@H](CO)Cc2ccccc2)C(=O)N2CCC[C@@H]2COC1=O returned Wnt act 55.6*, Vif inh -13.4, XiGFP reactiv 0.0, MITF act 0.8 and esBAF inh 1.8.
COc1cc(-c2cnc3c(NC=O)cc(-c4ccccc4Cl)cn23)cc(OC)c1OC was read as Wnt act -1.0, Vif inh 58.3*, XiGFP reactiv 0.7 and esBAF inh -29.1.
For COc1ccc2cc(-c3ccccc3)ncc2c1 the results were Wnt act 32.0*, Vif inh -5.8, XiGFP reactiv 0.2, MITF act 39.6 and esBAF inh 1.8.
For CCCNC(=O)Nc1ccc2c(c1)C(=O)N(C)C[C@@H](OC)[C@@H](C)CN(C(=O)c1ccccc1F)[C@H](C)CO2 the results were XiGFP reactiv 3.1 and esBAF inh 3.7.
`Cc1c(C(=O)OCC(=O)N2C(C)CCCC2C)oc2ccccc12` (centres undefined) gave Wnt act 19.4, Vif inh 1.9, XiGFP reactiv 0.0, MITF act 73.5 and esBAF inh 75.8*.
Screening CN(C(=O)CSc1ncnc2ccccc12)C1CCCCC1 returned Wnt act 23.6, Vif inh -1.7, XiGFP reactiv 0.1, MITF act 103.6* and esBAF inh 85.5*.
`O=C(Cc1ccccc1)Nc1nc(-c2ccc(F)c(F)c2)cs1` gave Wnt act 4.0, Vif inh -14.4, XiGFP reactiv 0.5, MITF act 28.7 and esBAF inh 16.5.
Screening CN1C(=O)c2cc(NC(=O)c3ccccc3Cl)ccc2OC[C@H]2O[C@@H](CC(=O)O)CC[C@H]21 returned XiGFP reactiv 0.2 and esBAF inh -3.2.
